Xi reactivation: activators of inactive X chromosome reactivation, primary screen, imaging, XiGFP fibroblasts, GFP high-content imaging, set 2. activation, % at 7.58 µM. XiGFP mouse fibroblasts, % GFP-positive cells imaging, 3 d; cells co-treated with 5-aza-dC sensitizer; scaled so ellipticine positive control = 100%. hit rate 0.055% among 360,000;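 active = mean normalized replicate activation at least 10% and every replicate at or above 10%; inconclusive = only one of the two criteria met; inactive = mean below 10% and not all replicates reach 10%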
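Schedule: 3 d treatment, 15 min room-temperature fixation; system: 68-5-11 XiGFP fibroblast line; buffer or medium: DMEM plus 5-aza-dC sensitizer; control set: ellipticine 6 µM positive control; compound: one concentration, pinned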
Myeloid diff MLP: induction of myeloid progenitor differentiation, primary screen, cell-based, flow cytometry, MLPCN library. calls only at 10 µM. hit rate 1% among 360,000. AID 624256, 2012. ER-HoxA9 myeloid progenitors, lysozyme-GFP differentiation;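 active = normalized GFP-positive differentiation at or above the plate's own cutoff, the solvent-only control mean plus 3 SD; inconclusive = no clear call, values can overlap the other calls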;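 also: cells exposed to compound for four days before flow analysis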
ABCB6 inh 2: ABCB6 transporter inhibitors, primary screen, K562-ABCB6 cells, flow cytometry, MLPCN library; ATP-binding cassette sub-family B member 6 (Homo sapiens), Q9NP58; K562-ABCB6 porphyrin accumulation, 1 h; hits give low values; fluorescence ratio to DMSO, % at 10 µM; hit rate 0.19% among 360,000;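 active = fluorescence ratio to DMSO below 75%, the collection mean minus 3 SD; inconclusive = too few cells collected in the well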;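 also: signal is porphyrin accumulated inside mitochondria; lower ratio means ABCB6 inhibition with less porphyrin fluorescence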
Each line names hits and unclear results; the compound was inactive in the other large screens. The entries come from a sample that favours hits as a whole.

COc1ccc(/C=C/C(=O)NC(=S)NNC(=O)c2c(-c3ccccc3)noc2C)cc1	none
Cc1ccc(NC2=Nc3ccccc3CC2)cc1	none (no result: Xi reactivation, Myeloid diff MLP)
COc1cc(/C=c2\sc3n(c2=O)C(c2ccccc2)C(c2ccccc2)=NN=3)ccc1O (stereo not given)	Myeloid diff MLP active (no result: Xi reactivation)
CCCCOc1ccc(S(=O)(=O)Nc2ccc(NC(C)=O)cc2)cc1	Myeloid diff MLP active (no result: Xi reactivation)
C[C@@H]1CCCCO[C@@H](CN(C)C(=O)Nc2ccc(C(F)(F)F)cc2)[C@@H](C)CN([C@H](C)CO)C(=O)c2cc(NC(=O)CCCCCC(=O)Nc3ccccc3N)ccc2O1	none (no result: Myeloid diff MLP, ABCB6 inh 2)
CN(C)S(=O)(=O)c1cccc(NC(=O)c2sccc2-c2ccccc2)c1	Myeloid diff MLP active
COc1cc(/C=C2/SC(=NCc3ccccc3)N(Cc3ccccc3)C2=O)ccc1O	none (no result: Xi reactivation)
C[C@H]1CN([C@@H](C)CO)C(=O)c2c(c3ccccc3n2C)-c2ccccc2CO[C@H]1CN(C)C(=O)CCN(C)C	none (no result: Myeloid diff MLP, ABCB6 inh 2)
COc1ccc2c3c(n(C)c2c1)[C@@H](CO)N(C(C)=O)CC31CCN(C(=O)Nc2ccccc2F)CC1	none (no result: Myeloid diff MLP, ABCB6 inh 2)
Cc1cc(C)c(C#N)c(N2CCN(Cc3ccc4c(c3)OCO4)CC2)n1	none (no result: Xi reactivation)
CCOC(=O)C1CCN(S(=O)(=O)c2ccc(C(C)(C)C)cc2)CC1	none
CCCNC(=O)N1CC2(CN(C(=O)CCC)C2)c2c(n(C)c3cc(OC)ccc23)[C@@H]1CO	none (no result: Myeloid diff MLP, ABCB6 inh 2)
O=C1c2ccccc2C(=O)N1CC(O)COc1ccc(Cl)cc1 (stereo not given)	none
COc1ccc(S(=O)(=O)N(CC(=O)O)c2ccccn2)cc1	none (no result: Xi reactivation)
CC(=O)NS(=O)(=O)c1ccc(NS(=O)(=O)c2ccc3ccccc3c2)cc1	none
Cc1noc(/C=C/c2ccc(-c3ccccc3Cl)o2)c1[N+](=O)[O-]	Myeloid diff MLP active (no result: Xi reactivation)
NC(=O)C(c1ccc(Sc2ccccc2)nn1)c1ccc(Cl)cc1Cl (stereo not given)	none (no result: Xi reactivation)
Cc1ccc2oc(-c3ccc(NC(=O)c4ccncc4)cc3O)nc2c1	Myeloid diff MLP active
c1ccc(NC2=Nc3ccccc3CS2)cc1	Myeloid diff MLP active (no result: Xi reactivation)
O=C(Nc1cccc(Cl)c1)N[C@@H]1CC[C@H](CCNC(=O)C2CCCC2)O[C@@H]1CO	none (no result: Myeloid diff MLP, ABCB6 inh 2)
CN1CCN(C2=CC3=CC(=C(C#N)C#N)CCC3CC2)CC1 (stereo not given)	Myeloid diff MLP active (no result: Xi reactivation)
Cc1ccc(/C=C/C(=O)Nc2cccc(S(=O)(=O)N3CCOCC3)c2)o1	Myeloid diff MLP active
COc1cc(/C=C2/SC(=S)N(Cc3ccccc3)C2=O)ccc1O	Myeloid diff MLP active
CCN1CCN(c2ccc(NC(=O)c3ccc(Br)o3)cc2)CC1	none
Cc1ccc(CNC(=O)C2CCCN(S(=O)(=O)N3CCC(C)CC3)C2)cc1 (stereo not given)	none
Cc1noc(C)c1NC(=O)Nc1ccc2c(c1)C(=O)N([C@H](C)CO)C[C@H](C)[C@@H](CN(C)C(=O)Nc1cccc3ccccc13)OCCCC[C@H](C)O2	none (no result: Myeloid diff MLP, ABCB6 inh 2)
COc1ccc(OC)c(N(CC(=O)N2CCCC2)S(=O)(=O)c2ccc(OC)c(OC)c2)c1	none (no result: Xi reactivation)
COc1ccc(NC(=O)N[C@H]2C=C[C@@H](CC(=O)NCc3ccccn3)O[C@@H]2CO)cc1	none (no result: Myeloid diff MLP, ABCB6 inh 2)
C[C@H]1CN([C@@H](C)CO)C(=O)Cc2cc(NC(=O)CCCCCC(=O)Nc3ccccc3N)ccc2O[C@H]1CN(C)S(=O)(=O)c1cn(C)cn1	none (no result: Myeloid diff MLP, ABCB6 inh 2)
N#CC(C#N)=C1C=C2C=C(N3CCOCC3)CCC2CC1 (stereo not given)	Myeloid diff MLP active
C[C@@H]1CCCCO[C@H](CN(C)CC2CCCCC2)[C@H](C)CN([C@H](C)CO)C(=O)c2cc(NS(=O)(=O)c3cn(C)cn3)ccc2O1	none (no result: Myeloid diff MLP, ABCB6 inh 2)
C[C@@H]1CN([C@H](C)CO)C(=O)Cc2cc(NC(=O)c3ccncc3)ccc2O[C@H]1CN(C)Cc1ccc(C(=O)O)cc1	none (no result: Myeloid diff MLP, ABCB6 inh 2)
Cc1onc(-c2ccccc2)c1C(=O)NNC(=S)NC(=O)/C=C/c1ccccc1	ABCB6 inh 2 74
COCCNS(=O)(=O)c1ccc2c3c(cccc13)C(=O)N2C	none
O=C(CN1C(=O)c2cccc3cccc(c23)C1=O)N1CCCCCC1	ABCB6 inh 2 63 (no result: Xi reactivation)
CC(Oc1ccccc1)C(=O)NNC(=O)c1cccs1 (stereo not given)	Myeloid diff MLP active (no result: ABCB6 inh 2)
CNC[C@H]1OCCCC[C@H](C)Oc2ccc(NC(=O)C3CCCCC3)cc2C(=O)N([C@H](C)CO)C[C@@H]1C	none (no result: Myeloid diff MLP, ABCB6 inh 2)
CS(=O)(=O)Nc1cccc(NC(=O)C2Cc3c(-c4ccco4)ccnc3O2)c1 (stereo not given)	none
